Assay results from ChEMBL document CHEMBL3286368, “Delayed and Prolonged Histone Hyperacetylation with a Selective HDAC1/HDAC2 Inhibitor” (ACS Med Chem Lett, 2014).

Tests used:
[1] = target: Voltage-gated inwardly rectifying potassium channel KCNH2 (Homo sapiens, UniProt Q12809); assay: Binding affinity to human ERG
[2] = target: Histone deacetylase 1 (Homo sapiens, UniProt Q13547); type: cell-based, HEK293F
[3] = system: HCT-116; assay: cells; type: functional, Homo sapiens; details: Homo sapiens, HCT-116, 72 h
[4] = Solubility of the compound; type: physicochemical
How it was run: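 Solubility determined on the bis-HCl salt, reported in mg/mL.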

Histone deacetylase 1, sequence (Q13547 whole entry): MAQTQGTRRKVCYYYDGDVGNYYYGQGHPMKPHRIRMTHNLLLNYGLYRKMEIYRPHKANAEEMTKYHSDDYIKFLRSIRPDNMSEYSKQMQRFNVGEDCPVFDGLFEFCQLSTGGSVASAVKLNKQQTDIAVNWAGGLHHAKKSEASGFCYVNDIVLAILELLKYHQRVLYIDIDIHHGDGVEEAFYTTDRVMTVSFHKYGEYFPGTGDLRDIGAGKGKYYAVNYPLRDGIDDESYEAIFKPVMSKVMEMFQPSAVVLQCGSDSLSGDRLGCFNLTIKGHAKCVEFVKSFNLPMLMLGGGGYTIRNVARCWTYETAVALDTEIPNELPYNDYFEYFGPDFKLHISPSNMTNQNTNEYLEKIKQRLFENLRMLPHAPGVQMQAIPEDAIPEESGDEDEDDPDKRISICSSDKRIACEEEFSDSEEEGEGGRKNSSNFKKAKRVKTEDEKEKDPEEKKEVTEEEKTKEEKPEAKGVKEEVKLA
Voltage-gated inwardly rectifying potassium channel KCNH2, sequence (Q12809 whole entry): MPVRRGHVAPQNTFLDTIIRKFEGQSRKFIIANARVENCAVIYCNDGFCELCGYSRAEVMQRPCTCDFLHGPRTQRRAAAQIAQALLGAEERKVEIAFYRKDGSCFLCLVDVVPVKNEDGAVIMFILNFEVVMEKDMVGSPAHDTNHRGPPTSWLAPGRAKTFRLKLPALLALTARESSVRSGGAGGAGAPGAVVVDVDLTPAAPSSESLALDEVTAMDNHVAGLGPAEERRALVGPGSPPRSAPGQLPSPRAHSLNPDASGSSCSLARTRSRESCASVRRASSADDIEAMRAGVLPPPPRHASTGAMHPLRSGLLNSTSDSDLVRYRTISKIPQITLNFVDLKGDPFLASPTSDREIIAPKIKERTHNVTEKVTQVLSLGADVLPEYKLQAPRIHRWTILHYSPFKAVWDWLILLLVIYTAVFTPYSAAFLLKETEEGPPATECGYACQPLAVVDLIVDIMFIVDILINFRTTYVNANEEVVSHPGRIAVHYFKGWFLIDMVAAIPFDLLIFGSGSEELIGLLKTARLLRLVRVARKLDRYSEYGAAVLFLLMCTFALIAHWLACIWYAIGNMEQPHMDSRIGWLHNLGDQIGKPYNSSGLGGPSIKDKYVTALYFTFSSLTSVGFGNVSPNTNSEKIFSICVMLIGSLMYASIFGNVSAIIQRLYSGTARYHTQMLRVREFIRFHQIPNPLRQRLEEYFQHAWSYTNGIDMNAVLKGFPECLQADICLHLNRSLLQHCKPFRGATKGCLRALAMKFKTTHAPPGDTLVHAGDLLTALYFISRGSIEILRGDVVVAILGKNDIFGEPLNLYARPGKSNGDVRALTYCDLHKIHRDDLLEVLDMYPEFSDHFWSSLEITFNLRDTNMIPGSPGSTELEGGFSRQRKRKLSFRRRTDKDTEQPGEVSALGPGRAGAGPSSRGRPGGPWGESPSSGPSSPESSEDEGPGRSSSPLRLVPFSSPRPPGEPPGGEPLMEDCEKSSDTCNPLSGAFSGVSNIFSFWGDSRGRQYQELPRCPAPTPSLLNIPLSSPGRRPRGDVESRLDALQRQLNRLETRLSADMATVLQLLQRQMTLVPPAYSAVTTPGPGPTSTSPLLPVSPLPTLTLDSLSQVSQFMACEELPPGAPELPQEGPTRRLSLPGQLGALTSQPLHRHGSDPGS

Compound	Ki [1]	IC50 [2]	GI50 [3]	solubility [4]
Nc1ccc(-c2ccsc2)cc1NC(=O)c1ccc(N2CCC3(CC2)CNC(=O)O3)nc1	> 30 µM	11 nM	270 nM	
Cc1csc(-c2ccc(N)c(NC(=O)c3ccc(N4CCC5(CC4)CNC(=O)O5)nc3)c2)c1	2 µM	14 nM	890 nM	
Nc1ccc(-c2ccccc2)cc1NC(=O)c1ccc(N2CCC3(CC2)CNC(=O)O3)nc1	3.4 µM	17 nM	490 nM	
Nc1ccc(-c2ccc(F)cc2)cc1NC(=O)c1ccc(N2CCC3(CC2)CNC(=O)O3)nc1	0.62 µM	20 nM	710 nM	
Cn1cc(-c2ccc(N)c(NC(=O)c3ccc(N4CCC5(CC4)CNC(=O)O5)nc3)c2)cn1	> 10 µM	18 nM	2120 nM	
Cn1cnc(-c2ccc(N)c(NC(=O)c3ccc(N4CCC5(CC4)CNC(=O)O5)nc3)c2)c1	> 10 µM	51 nM	4650 nM	
Nc1ccccc1NC(=O)c1ccc(N2CCC3(CC2)CNC(=O)O3)nc1	> 10 µM	580 nM	5080 nM	
Cl.Nc1ccc(-c2cccs2)cc1NC(=O)c1ccc(N2CCC3(CC2)CNC(=O)O3)nc1				1300 µg/mL
